Source: PubChem BioAssay
hIAP block: human IAP inhibition; purified IAP, CDP-Star luminescence, 30 min; hit rate 0.12% among 330,000; inhibition, % at 10 µM; P09923;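 active = inhibition reaching a set limit with compound at 10 µM in the primary screen, cut at about 35% in these data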;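 also: plate controls were DMSO wells with enzyme for no effect and no-enzyme buffer wells for full effect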
Target sequence (P09923 whole entry, looked up): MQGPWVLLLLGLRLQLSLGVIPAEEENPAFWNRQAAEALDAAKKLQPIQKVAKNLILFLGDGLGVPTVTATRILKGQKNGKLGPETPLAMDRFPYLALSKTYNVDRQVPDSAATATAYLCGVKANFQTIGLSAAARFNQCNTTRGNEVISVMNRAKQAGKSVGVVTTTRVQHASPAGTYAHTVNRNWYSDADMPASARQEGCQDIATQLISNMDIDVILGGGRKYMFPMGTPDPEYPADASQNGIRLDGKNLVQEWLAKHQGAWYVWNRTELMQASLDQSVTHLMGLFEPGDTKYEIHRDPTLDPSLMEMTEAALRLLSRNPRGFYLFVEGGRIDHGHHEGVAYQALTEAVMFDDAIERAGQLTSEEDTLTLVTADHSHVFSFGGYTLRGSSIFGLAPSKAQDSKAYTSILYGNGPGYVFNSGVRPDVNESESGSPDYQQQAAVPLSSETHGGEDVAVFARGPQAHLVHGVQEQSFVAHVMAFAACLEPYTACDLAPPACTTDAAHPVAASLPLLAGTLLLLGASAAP
mIAP act: mouse IAP activation; hit rate 0.24% among 330,000; activation factor at 10 µM; muIAP, CDP-Star luminescence, 30 min; active compounds read high; 1 = vehicle-only enzyme signal, 0 = enzyme-free wells;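 active = activation factor of at least 2 at 20 µM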
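Assay system: mouse IAP enzyme / Compound: DMSO-dissolved test compounds / Timing: 30 min, room temperature / Measured by: luminescence from enzymatic CDP-Star hydrolysis / Control set: DMSO-only wells, enzyme-free buffer wells as negative control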
bIAP act: increases bovine intestinal alkaline phosphatase activity. purified bovine IAP, CDP-star luminescence, 30 min; active compounds read high; fold of DMSO-control signal, blank-subtracted. activation factor at 20 µM. hit rate 0.17% among 200,000. AID 1016;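 active = activation factor of 2 or more at 20 µM, a signal rise over negative controls twice the positive control's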
bIAP inhibitor: intestinal alkaline phosphatase (bovine) inhibition | purified bovine IAP, CDP-star luminescence, 30 min | inhibition, % at 20 µM | 190,000 tested, under 10 active;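 active = over 50% inhibition of intestinal alkaline phosphatase at 20 µM in the single-dose screen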
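Assay system – bovine IAP enzyme · Quantity – bovine IAP at 1/65,000,000 final dilution · Detection – CDP-star luminescence signal · Times – 30 min reaction at room temperature · Also added – CDP-star substrate at 30 µM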
mIAP block: blocks mouse intestinal alkaline phosphatase. purified mouse IAP, CDP-Star luminescence, 30 min. inhibition, % at 10 µM. hit rate 0.2% among 330,000. AID 2806;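 active = inhibition of at least 40% at 10 µM in the primary screen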;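 also: plate controls were DMSO with enzyme for no effect and no enzyme wells for full effect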
hIAP activ: increases human intestinal alkaline phosphatase activity; activation factor at 10 µM; purified human IAP, CDP-Star luminescence, 30 min; active compounds read high; 1 = vehicle-only enzyme, 0 = enzyme-free background; AID 2524; hit rate 0.16% among 330,000;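 active = activation factor of the enzyme at least 2-fold when tested at 20 µM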
hIAP act confirm: human IAP activation confirmation; shares compounds with hIAP activ; purified IAP, CDP-Star luminescence, 30 min; active compounds read low; activation (%Activity, negative = activation), % at 8.3 µM; hit rate 10% among 880;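 active = at least twofold enzyme activation in any of six single-dose repeats, which the averaged readout prints as negative percent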
Numbers without * were called inactive; / = no result given. In the library only some 0.77% were active in any assay of this set; here they are far more common.

SMILES	hIAP block	mIAP act	bIAP act	bIAP inhibitor	mIAP block	hIAP activ	hIAP act confirm
O=C(NC1CCN(Cc2ccc(Cl)cc2)CC1)c1cn(-c2ccccc2)nc1-c1cccnc1	3	2.3*	/	/	-127	0.97	/
C=CCn1c(O)c(N=Nc2ccccc2O)c2ccccc21	-120	0.79	/	/	21	2.2*	36
CCn1cnc2sc(C(=O)O)c(C)c2c1=O	-290	1.1	0.9	12	-14	3.9*	64
COC(=O)c1ccc(/C=C2\Oc3ccccc3NC2=O)cc1	-2	1	/	/	-3	1	/
COc1cc(/C=C2/C(=O)N(c3cccc(Br)c3)N=C2C)cc(OC)c1O	36*	0.77	/	/	24	0.64	-2
Cn1nc(C(=O)NNC(=O)CCOc2ccc(C(C)(C)C)cc2)c2ccccc2c1=O	-114	0.96	/	/	4	2.1*	-19
CC(C)(C)NC(=O)C(=O)NNC(=O)COc1ccccc1	-107	0.92	1.1	-6	8	2.1*	39
O=C(CSc1ncn[nH]1)NCCc1ccccc1	-164	1.1	1	1	-10	2.6*	-113*
O=C(NC(=S)NNC(=O)c1ccccc1O)c1cccs1	-102	0.77	/	/	23	2*	-3
O=C(CCNC(=O)Cn1cnc2ccccc2c1=O)NCC1CCCO1 (stereo not given)	-2	0.92	1	3	8	1	/
CCNc1nc(NCC)nc(-n2nc(C)cc2C)n1	41*	0.98	1	-2	2	0.59	-8
CCOC(=O)Cc1csc(NC(=O)CN2C(=O)c3ccccc3S2(=O)=O)n1	-107	0.92	1.4	-35	8	2.1*	7
O=C(Nc1ccc(F)cc1F)Nc1ccc(F)cc1F	-16	1.1	1	-2	-9	1.2	/
Cn1c2c(c3ccccc31)CCN=C2c1ccccc1	21	0.92	/	/	8	0.79	/
O=C(NCCN1CCOCC1)N1CCOCC1	15	0.91	0.9	13	9	0.85	/
CCN(CC)CCN=C1CCCc2ccccc2N1	52*	0.95	0.9	10	5	0.47	-22
Cc1ccc(S(=O)(=O)NNC(=O)C(=O)NNc2ccccn2)cc1	-209	0.86	1.6	-64	14	3.1*	-22
COc1ccc(/C=C(\C#N)C(=O)Nc2cccc3ncccc23)cc1OC	-15	1.1	/	/	-14	1.2	/
CCOCCCNC(=O)CCC(=O)NNc1nc2ccccc2c2nc(C)nn12	-207	1	1.3	-34	-1	3.1*	4
O=C(COc1ccc(Cl)cc1)Nc1ncc([N+](=O)[O-])s1	/	/	1.1	-11	/	/	/
O=C(CSc1nnc(-c2ccccc2O)n1Cc1ccccc1)NNC(=O)c1ccccc1O	-146	0.8	1	-4	20	2.5*	-41
Cc1ccc(C(=O)N(NC2=NS(=O)(=O)c3ccccc32)S(=O)(=O)c2ccc(C)cc2)cc1	-137	1	1	2	-2	2.4*	-27
COc1ccc(NC(=O)c2csc(Cc3ccccc3)n2)cc1	13	0.93	0.4	/	7	0.87	/
Cc1[nH]n(-c2nc(-c3ccccc3)cc(=O)[nH]2)c(=O)c1CCO	62*	0.88	0.6	35	12	0.38	47
O=C(CNC(=S)N(CCCN1CCOCC1)Cc1cccs1)NCc1ccccc1Cl	-110	1	/	/	-1	2.1*	14
SMILES	hIAP block	mIAP act	bIAP act	bIAP inhibitor	mIAP block	hIAP activ	hIAP act confirm
Cc1[nH]nc(-c2ccc(O)cc2O)c1Oc1ccccc1	-107	1.3	1.2	-16	-26	2.1*	-17
O=S(=O)(Nc1ccc2c(c1)OCCO2)c1ccc(Br)s1	-106	0.94	0.9	12	6	2.1*	4
CCOC(=O)c1cccnc1SCc1cc(=O)n2ccccc2n1	2	1	0.8	16	-4	0.98	/
O=C(O)c1cc(-c2ccc(O)cc2)nc2ccccc12	0	0.95	0.9	8	5	1	/
CNC(=O)c1[nH]cnc1C(=O)Nc1ccccn1	-110	0.87	1.5	-51	13	2.1*	-18
O=[N+]([O-])c1ccc(COP(=O)(O)OCc2ccc([N+](=O)[O-])cc2)cc1	2	0.97	/	/	3	0.97	/
COCc1cc(C)nc(SCc2ccc([N+](=O)[O-])cc2)c1C#N	4	1.1	/	/	-10	0.96	/
COc1ccccc1Cc1nc(-c2ccc(Br)o2)no1	13	0.93	0.9	10	7	0.87	/
CCOC(=O)c1ccc(NS(=O)(=O)CC)cc1	-15	1	1	4	-2	1.1	/
N#Cc1ccc(NC(=O)CN2CCN(c3ccccn3)CC2)cc1	-2	1	/	/	0	1	/
CC(NS(=O)(=O)c1ccc(Br)cc1)C(=O)Nc1nc2ccccc2[nH]1 (stereo not given)	-112	0.88	/	/	12	2.1*	67
CC(=C\c1ccccc1)/C=C1/SC(=S)N(C(C(=O)O)C(C)C)C1=O (stereo not given)	/	/	0.9	7	/	/	/
O=C1c2ccccc2C(=O)N1Cc1ccc2c(c1)OCO2	-100	1.1	0.9	8	-5	2*	-26
O=c1c(O[C@@H]2O[C@H](CO)[C@H](O)[C@H](O)[C@H]2O)c(-c2ccc(O)c(O)c2)oc2cc(O)cc(O)c12	/	/	1.1	-7	/	/	/
CCS(=O)(=O)NCc1ccc2[nH]c3c(c2c1)CCCC3	-2	1.1	1	-5	-8	1	/
Cc1ccccc1CNC(=O)c1ccccc1N	36*	0.99	0.9	10	0	0.64	37
Cn1c(CNC(=O)CCNC(=O)c2cccc(F)c2)cc(=O)n(C)c1=O	38*	0.93	/	/	7	0.62	3
C#CCOCCOCCOCCNc1nc(N2CCN(C(=O)CCCCCCCCCCNC(=O)Cn3cc(CCCCCN)nn3)CC2)nc(N2CCN(C(=O)CCCCCCCCCCNC(=O)[C@@H](CCC(=O)O)n3cc(CCCCCN)nn3)CC2)n1	3	1.4	/	/	-42	0.97	/
C=CCc1cc(C)cc(C)c1OCCn1cncn1	0	0.97	0.9	6	3	1	/
CCc1ccc(N2CSC3=C(C#N)C(c4cccs4)CC(=O)N3C2)cc1 (stereo not given)	-1	0.69	0.7	25	31	1	/
O=C(Cn1nnc2ccccc2c1=O)NCCc1ccc(Cl)cc1Cl	37*	0.91	0.9	14	9	0.63	8
CC(NC(=S)NC1CCCCC1)c1ccc(C(C)(C)C)cc1 (stereo not given)	-133	5.3*	/	/	-431	2.3*	-20
Cc1cccc(N=Cc2cc3c(cc2[N+](=O)[O-])OCO3)c1	-6	0.81	1	2	19	1.1	/
CCCNC(=S)NNC(=O)c1cc(C2CC2)nc2ccccc12	-117	0.95	/	/	5	2.2*	0
CCc1ccc(C(CC(=O)c2ccc(Cl)cc2)C(=O)O)cc1 (stereo not given)	6	1	1	5	-5	0.94	/
